According to ChEMBL document CHEMBL4706708, “Improving the solubility of anti-proliferative thieno[2,3-b]quinoline-2-carboxamides” (Bioorg Med Chem, 2021):
≈ marks a conversion by molar mass, not a printed value.

Key:
HCT-116 [1] = experiment: Antiproliferative activity against human HCT-116 cells assessed as cell growth at 1 uM measured after 3 days by [3H]-thymidine incorporation assay relative to control; assay type: functional; settings: HCT-116, 72 h, time 3 day, read-out: Activity
Summary of the method: (§1)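 HCT116 and MDA-MB-231 cells from ATCC, seeded at 3000 cells/well, exposed to inhibitor for three days; 0.04 µCi 3H-thymidine added per well 5 h before harvest onto glass fibre filters, incorporation counted by scintillation and expressed relative to untreated controls. Triplicate wells, at least two independent experiments. Single-point screen at 1 µM; IC50 determined from varying concentrations.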

HCT-116 [2] = experiment: Antiproliferative activity against human HCT-116 cells assessed as cell growth inhibition measured after 3 days by [3H]-thymidine incorporation assay; assay type: functional, cell-based; summary of the method: as §1
[3] = Thermodynamic solubility of compound in water measured after 15 mins RP-HPLC analysis; assay type: physicochemical; settings: read-out: Therm_solubility
MDA-MB-231 [4] = experiment: Antiproliferative activity against human MDA-MB-231 cells assessed as cell growth at 1 uM measured after 3 days by [3H]-thymidine incorporation assay relative to control; assay type: functional; settings: MDA-MB-231, 72 h, time 3 day, read-out: Activity; summary of the method: as §1
MDA-MB-231 [5] = experiment: Antiproliferative activity against human MDA-MB-231 cells assessed as cell growth inhibition measured after 3 days by [3H]-thymidine incorporation assay; assay type: functional, cell-based; summary of the method: as §1
[6] = Stability in water measured after 15 mins RP-HPLC analysis; assay type: physicochemical; settings: buffer, 0.25 h

Compound	growth at 1 µM (HCT-116 [1])	IC50 (HCT-116 [2])	solubility thermodynamic at 0.25 h [3]	growth at 1 µM (MDA-MB-231 [4])	IC50 (MDA-MB-231 [5])	Stabilty [6]
Cc1c(Cl)cccc1NC(=O)c1sc2nc3c(cc2c1N)CN(Cc1ccccc1)CC3	2.3%	193 nM	0.77 µg/mL (≈ 1.66 µM)	4%	150 nM	
CC(=O)c1cc2c(N)c(C(=O)Nc3cccc4c3OCCO4)sc2nc1C	72.5%		0.26 µg/mL (≈ 0.678 µM)	104%		Unstable
Cc1nc2sc(C(=O)Nc3cccc4ccccc34)c(N)c2cc1C(C)O (stereo not drawn)	1.7%	171 nM	2.21 µg/mL (≈ 5.85 µM)	9.9%	81 nM	
COc1ccc(NC(=O)c2sc3nc(C)c(C(C)=O)cc3c2N)cc1	82.9%		0.13 µg/mL (≈ 0.366 µM)	84.6%		
CC(=O)c1cc2c(N)c(C(=O)Nc3cccc(C)c3C)sc2nc1C	2.1%	422 nM	0.68 µg/mL (≈ 1.92 µM)	8.9%	506 nM	
Nc1c(C(=O)Nc2cccc3ccccc23)sc2nc3c(cc12)CN(Cc1ccccc1)CC3	4.7%	640 nM	3.97 µg/mL (≈ 8.55 µM)	19.3%	644 nM	
Cc1c(Cl)cccc1NC(=O)c1sc2nc3c(cc2c1N)CN(C)CC3	101%		0.44 µg/mL (≈ 1.14 µM)	95.3%		Unstable
CC(=O)c1cc2c(N)c(C(=O)Nc3ccccc3C)sc2nc1C	110%		1.49 µg/mL (≈ 4.39 µM)	97.1%		
CC(=O)c1cc2c(N)c(C(=O)Nc3ccnc4ccccc34)sc2nc1C	102%		0.26 µg/mL (≈ 0.691 µM)	91.6%		Unstable
COc1cccc(NC(=O)c2sc3nc(C)c(C(C)=O)cc3c2N)c1C	96.8%		1.52 µg/mL (≈ 4.11 µM)	99.7%		
CC(=O)c1cc2c(N)c(C(=O)Nc3cccc4ccccc34)sc2nc1C	7.8%	591 nM	1.08 µg/mL (≈ 2.88 µM)	13.6%	633 nM	
CC(=O)c1cc2c(N)c(C(=O)Nc3cccc(Br)c3C)sc2nc1C	4%	183 nM	1.15 µg/mL (≈ 2.75 µM)	11%	219 nM	
Cc1c(Br)cccc1NC(=O)c1sc2nc3c(cc2c1N)CN(Cc1ccccc1)CC3	1%	151 nM	0.61 µg/mL (≈ 1.2 µM)	3.5%	122 nM	
CC(=O)c1cc2c(N)c(C(=O)Nc3cccc(Cl)c3C)sc2nc1C	10%	573 nM	1.63 µg/mL (≈ 4.36 µM)	13.7%	636 nM	
Cc1c(NC(=O)c2sc3nc4c(cc3c2N)CN(Cc2ccccc2)CC4)cccc1C(F)(F)F	69.7%	> 1000 nM	1.31 µg/mL (≈ 2.64 µM)	61.5%	> 1000 nM	
Cc1c(Cl)cccc1NC(=O)c1sc2nc3c(cc2c1N)COCC3	78.1%		1.15 µg/mL (≈ 3.08 µM)	50.9%		Unstable
CC(=O)c1cc2c(N)c(C(=O)Nc3ccccc3)sc2nc1C	109%		3 µg/mL (≈ 9.22 µM)	120%		
Cc1cccc(NC(=O)c2sc3nc4c(cc3c2N)CN(Cc2ccccc2)CC4)c1C	1.5%	201 nM	1.72 µg/mL (≈ 3.89 µM)	4%	162 nM	
Cc1nc2sc(C(=O)Nc3cccc(Cl)c3C)c(N)c2cc1C(C)O (stereo not drawn)	2.2%	72 nM	2.41 µg/mL (≈ 6.41 µM)	11.7%	76 nM	
